# E-selectin induc: induces E-selectin expression in human endothelial cells | P16581 | HUVEC E-selectin immunofluorescence imaging; normalized: neutral wells 0, TNF-alpha wells 100 | activation, % at 7.58 µM | 260,000 tested, 0.37% active | AID 686992;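 active = mean E-selectin-positive cell signal at least 10% of the positive control, reached in at least 60% of replicates, without over 20% cell loss; inconclusive = no rule given, readout overlaps actives, possibly toxicity-flagged; inactive = the rest, including those meeting only one limit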
# Target sequence (P16581 whole entry, looked up): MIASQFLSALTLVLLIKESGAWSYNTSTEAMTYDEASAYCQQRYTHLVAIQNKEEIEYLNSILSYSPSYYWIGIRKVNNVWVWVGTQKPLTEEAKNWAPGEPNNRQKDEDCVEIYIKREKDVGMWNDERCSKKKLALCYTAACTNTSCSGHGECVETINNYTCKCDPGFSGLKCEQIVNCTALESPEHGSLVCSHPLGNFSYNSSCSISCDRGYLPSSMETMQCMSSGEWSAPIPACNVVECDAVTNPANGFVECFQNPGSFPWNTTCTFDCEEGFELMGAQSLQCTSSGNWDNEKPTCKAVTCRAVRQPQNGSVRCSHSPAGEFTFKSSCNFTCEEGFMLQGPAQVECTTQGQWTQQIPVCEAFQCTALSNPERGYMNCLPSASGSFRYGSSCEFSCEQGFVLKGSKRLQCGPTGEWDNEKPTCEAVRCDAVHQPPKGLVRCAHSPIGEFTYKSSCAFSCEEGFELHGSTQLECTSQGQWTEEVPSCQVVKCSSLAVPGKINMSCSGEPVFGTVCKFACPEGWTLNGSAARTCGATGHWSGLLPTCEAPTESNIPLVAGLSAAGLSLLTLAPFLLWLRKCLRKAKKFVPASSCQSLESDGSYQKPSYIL
#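 System: HUVEC, human umbilical vein endothelial cells; quantity: 3,000 cells/well; buffer or medium: EGM-2 medium, gelatin-coated wells; dosing: single-point compound dose; detection: immunofluorescence imaging; evaluation: % PE-positive cells; benchmarks: TNF-alpha, DMSO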
# ERAP1 HTS inh: inhibitors of human ERAP1 aminopeptidase; Q9NZ08; recombinant ERAP1, Leu-AMC fluorescence, 60 min; inhibition, % at 10.7 µM; 340,000 tested, 0.15% active;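 active = mean replicate inhibition of at least 30%, or all replicates individually reaching that 30% level; inactive = mean below 30% and not every replicate reaching it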;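 also: 0% = neutral control wells and 100% = L-leucinethiol positive control wells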
# miR-122 sensor: inhibitors of miR-122 in Huh7 cells; AID 602342; Huh7 miR-122 Renilla luciferase sensor, 48 h; neutral wells = 0, positive control = 100; 340,000 tested, 0.3% active; activation (reporter increase), % at 12.5 µM;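 active = mean replicate activation score at least 90 and every replicate individually at or above 90; inconclusive = only one of the two criteria met; inactive = neither criterion met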;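 also: higher luciferase means less miR-122 activity so hits act as miR-122 inhibitors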
# INS-1E GSIS act: GLuc luminescence reporter in INS-1E cells, primary screen for activators of glucose-dependent secretion of insulin | INS-1E GLuc reporter insulin secretion, 2-3 h | activation, % at 16.6 µM | 370,000 tested, 0.61% active;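 active = lowest replicate activation of at least 40%, so every replicate reaches that level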;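 also: 0% = median of neutral control wells and 100% = median of IBMX positive control wells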
# DENV2 CPE rescue: DENV2-induced cell death inhibition | DENV2-infected cells, cytopathic effect rescue, plate reader | AID 651640 | 350,000 tested, 1.7% active | CPE inhibition, % at 9.99 µM; in the data active = CPE inhibition above about 20%, passing the limit was not always enough; inconclusive = no clear call, values can overlap the other calls; tested in BHK-21 cells;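 also: 0% = median of neutral control wells and 100% = median of positive control wells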
# CFTR F508del cor: CFTR F508del correction in bronchial cells; activity (quench increase), % at 7.58 µM; AID 720511; 350,000 tested, 0.36% active; CFBE cells, YFP halide quenching; stimulated with forskolin plus potentiator P3; % fluorescence drop versus neutral controls;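 active = mean added fluorescence quench of at least 8% versus neutral control, with both replicates also reaching 8%; inconclusive = only one of the mean or replicate conditions met; inactive = mean below 8% and not both replicates reaching 8%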;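 also: cells transiently co-express mutant CFTR-F508del with the halide-sensitive YFP; corrector assay measuring rescue of mutant channel to the surface after 24 h compound exposure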
# * marks the source's active call; other numbers are inactive results; ? = inconclusive; . = no result given; [ ] = another dose, or the depositor's remark. The list is not random: actives were taken first. Their share in the collection is about 2.6%.
SMILES,E-selectin induc,ERAP1 HTS inh,miR-122 sensor,INS-1E GSIS act,DENV2 CPE rescue,CFTR F508del cor
COC(=O)[C@@H]1C[C@@H]2CC[C@@H](O)C[C@@H]2N1Cc1ccc(Cl)cc1,-0.1,-0.2,-8.7,-10.5,-1.2,-0.2
C[C@@H]1CN([C@@H](C)CO)C(=O)Cc2cc(NC(=O)Cc3ccccc3)ccc2O[C@H]1CN(C)C(=O)Nc1cccc2ccccc12,337.6*,-1.8,-9.7[16.7 µM],-5.7,43.4*,0.2
CCN(CC(=O)Nc1c(F)cccc1F)C(=O)c1cccc(S(=O)(=O)NCc2ccccc2)c1,0.6,0.3,15.3,-0.5,80.3*,3.3
COc1ccc(C)cc1NC(=O)CNC(c1ccccc1)c1ccc(C)cc1 (stereo not drawn),0.5,-1.8,1.5,-5.3,9.7,13.4*
C=CCN(C(=O)c1csnn1)C(C(=O)NC1CCCCC1)c1ccccc1 (stereo not drawn),31.5*,-5.4,1.2,2.8,10.1,4.0
Cc1cccn2cc(CNS(=O)(=O)c3ccc4ccccc4c3)nc12,-0.1,-1.4,4.5,65.4*,-4.3,-4.1
C[C@@H]1CCCCO[C@H](CN(C)C(=O)c2ccncc2)[C@H](C)CN([C@@H](C)CO)C(=O)c2cc(NC(=O)C3CCCCC3)ccc2O1,0.1,-1.6,11.2[16.7 µM],-25.2,1.0,-1.0
O=C(C[C@@H]1CC[C@@H]2[C@H](COC[C@H](O)CN2S(=O)(=O)c2ccccc2)O1)NCCN1CCCC1,-0.1,0.0,.,1.8,6.6,6.1
Cc1ccc(S(=O)(=O)Nc2ccc3c(c2)C(=O)N([C@H](C)CO)C[C@H](C)[C@H](CN(C)C(=O)Nc2ccccc2)O3)cc1,25.7,.,0.6[16.7 µM],-5.4,.,0.5
CCCCc1c(-c2cccc(OC)c2)ncn1CCc1ccccc1OC,-0.3,-8.1,.,80.0*,2.5,0.8
COc1ccccc1CNC(=O)[C@@H](NC(=O)C1CCN(C(=O)[C@@H]2CCCN2C(=O)OC(C)(C)C)CC1)C(C)C,.,-3.7,-20.4,1.0,60.8*,-2.1
C=CCn1c(SC2CCOC2=O)nc2sc(CC)cc2c1=O (stereo not drawn),.,.,-1.6,58.6*,.,.
COc1ccc([N+](=O)[O-])c2c(=O)ccoc12,.,.,.,41.0*,.,.
O=C(N/N=C/c1ccc(Cl)cc1Cl)Nc1ccccc1,.,.,13.9,42.2*,.,.
Cc1cccc(S(=O)(=O)N2CC[C@@H]3[C@@H](CO)N(C)c4ccc(Br)cc4[C@@H]32)c1,0.4,0.3,26.3[16.7 µM],-17.2,-4.6,0.7
Cc1ccc(-c2nc(NCCCO)c3ccccc3n2)cc1,.,-0.9,6.5,.,31.3*,.
CC(=O)N1c2ccc(S(=O)(=O)NCCC(=O)N(C)Cc3ccccc3)cc2CC1C (stereo not drawn),.,1.3,9.9,-1.4,-1.2,-1.9
CCC(=O)Nc1cc2nn(-c3ccc(OC)cc3)nc2cc1C,.,.,1.3,107.8*,.,.
O=C(NCCCN1CCOCC1)[C@@H]1[C@@H](CO)[C@@H]2Cn3c(cccc3=O)[C@H]1N2C(=O)C1CCCC1,-0.1,1.0,.,23.3,?,-1.4
C/C=C/c1ccc2c(c1)O[C@H](CN(C)CC1CCOCC1)[C@H](C)CN([C@H](C)CO)S2(=O)=O,-0.3,-0.5,3.4[16.7 µM],9.4,7.0,0.9
O=C(Nc1cccc(F)c1)N1CC(=O)N2[C@H](CO)[C@@H](c3ccc(-c4ccccc4)cc3)[C@@H]2C1,-0.5,-2.4,.,-18.3,13.2,1.3
Cc1noc(C)c1S(=O)(=O)Nc1cccc2c1O[C@H](CN(C)C(=O)NC(C)C)[C@H](C)CN([C@@H](C)CO)C2=O,-0.1,-0.7,4.0[16.7 µM],3.2,87.8*,-1.8
CO[C@@H]1CN(C)C(=O)c2ccc(NC(=O)c3ccccn3)cc2OC[C@@H](C)N(Cc2ccccn2)C[C@H]1C,.,.,6.1[16.7 µM],.,.,-1.7
CO[C@H]1CN(C)C(=O)c2ccc(NC(=O)CC(F)(F)F)cc2OC[C@H](C)N(C(=O)C2CCOCC2)C[C@H]1C,-0.1,1.6,.,1.6,23.9*,1.6
N#CC1(NC(=O)CSc2ccccn2)CCCCC1,0.7,0.4,-1.5,9.9,111.3*,5.6
O=C(C1CCOCC1)N1[C@H](CO)[C@@H](c2ccccc2)C12CN(Cc1cccc(Cl)c1)C2,-0.1,1.7,.,1.1,-8.0,1.4
O=C(C[C@@H]1C[C@@H]2c3cc(NC(=O)Nc4ccccc4)ccc3O[C@@H]2[C@H](CO)O1)NCc1ccccn1,-0.3,2.5,4.8[16.7 µM],6.8,1.0,0.0
